Screening data as filed in PubChem.
NR2E3 ag-1 = activates human photoreceptor nuclear receptor NR2E3 | inhibition of corepressor binding, % at 4.78 µM | 0.12% of 320,000 active | Q9Y5X4 | GST-NR2E3/biotin-RetCOR TR-FRET, 1536-well | AID 2300;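 active = percent inhibition above the cutoff of mean plus 3 SD of all tested compounds, set per screening campaign, cut at about 20% in these data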;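 also: 0% = DMSO wells and 100% = biotin wells as full block of FRET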
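Format: 1536-well format; test system: GST-NR2E3 and biotin-RetCOR proteins; read-out basis: percent inhibition of TR-FRET ratio; timing: 5 h incubation at 4 °C; detection: time-resolved FRET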
NR2E3 ag-2 = agonists of human NR2E3 nuclear receptor. Q9Y5X4. inhibition of corepressor binding, % at 3.98 µM. 0.35% of 360,000 active. AID 602229. CHO-S Gal4-NCOR/VP16-NR2E3 two-hybrid, luciferase;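 active = inhibition above the mean of all tested compounds plus 3 SD, cut at about 70% in these data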;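 also: 0% = DMSO with NR2E3 transfected cells and 100% = cells lacking NR2E3 construct; higher means lower luciferase signal from less NR2E3 corepressor binding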
SKN-1 inh = blocks SKN-1 activity in C. elegans. C. elegans VP596 Pgst-4::GFP/RFP ratio, acrylamide-induced, 24 h. inhibition, % at 21.8 µM. 0.49% of 360,000 active. AID 624304;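 active = interference check ratio from 0.5 to 1.5 plus GFP to RFP signal ratio inhibition reaching or exceeding a fixed threshold, cut at about 30% in these data, passing the limit was not always enough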
MT1-MMP act inh = inhibitors of human MT1-MMP activation | P50281 | HT1080 RFP-PRO-GFP cells, GFP/RFP ratio fluorescence, overnight; percent of plate control window, DMSO zero | GFP/RFP ratio change, % at 20 µM | 0.061% of 360,000 active | AID 651647;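 active = GFP/RFP ratio change of at least 30% with cell ATP level not reduced by more than half and red fluorescence within 50% of control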
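Assay system – RFP-PRO-GFP reporter HT1080 cells · Compound dosing – single dose of 20 µM compound, 1% DMSO final · Incubation – overnight compound exposure at 37 °C · Measure – GFP/RFP fluorescence ratio · Benchmarks – DMSO wells and RFP-L50D-GFP cells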
Rev-erbA mod = modulators of human Rev-erb alpha DNA binding. P20393. activity, % at 10 µM. 0.79% of 370,000 active. AID 1259318. Rev-erbα–FITC-DNA binding, fluorescence polarization, 90 min;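 active = activity above about 14%, limit read from the data; passing the limit was not always enough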;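 also: 0% = DMSO wells with 35 nM protein and 100% = DMSO wells with 750 nM protein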
Target sequence (P20393 whole entry, looked up): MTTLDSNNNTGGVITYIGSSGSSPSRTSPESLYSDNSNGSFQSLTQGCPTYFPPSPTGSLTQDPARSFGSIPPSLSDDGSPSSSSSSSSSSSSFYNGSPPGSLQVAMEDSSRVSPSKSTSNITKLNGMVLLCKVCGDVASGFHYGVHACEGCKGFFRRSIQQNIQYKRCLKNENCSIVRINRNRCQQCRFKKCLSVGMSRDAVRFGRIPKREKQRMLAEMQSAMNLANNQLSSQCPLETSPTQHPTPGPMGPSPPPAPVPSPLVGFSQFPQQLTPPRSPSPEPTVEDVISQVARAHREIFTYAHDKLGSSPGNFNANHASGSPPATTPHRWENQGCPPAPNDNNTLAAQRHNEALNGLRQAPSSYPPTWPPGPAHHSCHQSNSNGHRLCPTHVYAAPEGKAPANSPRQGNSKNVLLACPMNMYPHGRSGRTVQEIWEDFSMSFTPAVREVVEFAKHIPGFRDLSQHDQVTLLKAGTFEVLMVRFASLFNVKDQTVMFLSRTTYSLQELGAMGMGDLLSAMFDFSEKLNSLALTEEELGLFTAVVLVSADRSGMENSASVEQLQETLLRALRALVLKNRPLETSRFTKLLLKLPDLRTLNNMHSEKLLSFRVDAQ
PG9 binder = binds the HIV-1 gp120 antibody PG9. inhibition, % at 6.7 µM. 0.43% of 360,000 active. TR-FRET gp120-PG9 antibody binding; in the data active = inhibition above about 8.5%
* = called active by the depositor; · = no result shown. Sampled rows, rich in hits. Any-hit rate of the full collection: about 1.9%.

SMILES	NR2E3 ag-1	NR2E3 ag-2	SKN-1 inh	MT1-MMP act inh	Rev-erbA mod	PG9 binder
CCCCn1c(NC(=O)c2ccccc2Cl)c(C#N)c2nc3ccccc3nc21	18.7	95.6*	32.7	-131.4	·	5.8
CC1OC(c2ccccc2)OC2COC(c3ccccc3)OC12 (stereo not given)	·	24.9	36.1*	-1.0	-0.2	-1.5
CCCCCCCCCCCCCCCCCCCCCCCCCCCCO	·	·	·	·	-4.9	·
CC1=C(C(=O)c2ccccc2)C(c2cn(-c3ccccc3)nc2-c2ccc(Cl)cc2)NC(=S)N1 (stereo not given)	10.5	-35.7	37.7*	-21.7	-2.3	0.4
CCOC(=O)c1c(C)[nH]c(O)c1C=Nc1ccc(C(F)(F)F)cc1	4.9	-19.1	60.5*	-52.9	1.5	-1.4
Cc1c(C(=O)NCCC2=CCCCC2)oc2ccc(S(=O)(=O)N3CCOCC3)cc12	2.2	15.7	37.0*	-7.1	2.4	2.2
Cc1onc(-c2ccccc2Cl)c1C(=O)Nc1nnc(-c2ccc(F)cc2)s1	4.8	9.2	-2.5	-8.0	1.9	-0.7
COc1cccc(CNC(=O)[C@H]2CCCN2C(=O)[C@H]2CCCN2C(=O)c2cccc3ccccc23)c1	·	·	·	·	8.8	-1.9
CO[C@@]12[C@@H]3N[C@H]3CN1C1=C(C(=O)C(N)=C(C)C1=O)[C@@H]2COC(N)=O	·	·	·	·	-7.0	·
COC(=O)[C@]12C[C@H](CC(=O)NCc3ccc(OC)c(OC)c3)C(=O)N(CCc3ccc(OC)c(OC)c3)C1=C[C@H](C1CCCC1)O[C@@H]2C	·	·	·	·	-5.6	·
O=S(=O)(c1ccc(F)cc1)N1CCC(c2nc3ccccc3o2)CC1	·	·	·	·	-0.4	·
CC1CCCCN1S(=O)(=O)c1ccc(C(=O)Nc2sccc2C(N)=O)cc1 (stereo not given)	3.6	-62.6	40.3*	5.7	-2.0	-1.4
O=C(Nc1cccnc1)c1sc2cccc(F)c2c1Cl	1.2	-113.4	4.1	-17.6	3.5	0.2
O=C(NCc1ccccc1)[C@@H]1CCCN1C(=O)[C@H]1CCCN1C(=O)c1cccs1	·	·	·	·	-1.7	0.4
Cc1nc(SCc2ccc(F)cc2)c2oc3ccccc3c2n1	3.5	-12.6	20.5	3.7	2.2	-1.4
N#Cc1cccc(NC(=O)c2cc(C3CCCCN3C(=O)CCCc3ccccc3)on2)c1 (stereo not given)	·	-20.7	16.5	-1.8	-4.6	-0.3
CN(C)S(=O)(=O)c1cccc(C(=O)N=C2N=C3C=CC(Cl)=CN3Cc3ccccc32)c1	-0.5	-66.5	56.6*	-2.9	4.3	1.5
CC(=O)Nc1ccc(NC(=O)C(C)OC(=O)c2ccc(N(C)C)cc2)cc1 (stereo not given)	0.5	-9.5	-4.5	2.5	-2.6	0.2
CC(C)CCNC(=O)NC(=O)COc1ccccc1C#N	4.7	-63.3	37.8*	10.5	6.7	-0.8
O=C1CCC(C(=O)OCC(=O)N2N=C3/C(=C\c4ccccc4)CCCC3C2c2ccccc2)N1 (stereo not given)	·	15.0	37.2*	0.0	-5.1	-2.2
Oc1ccc(Nc2nc3ccccc3nc2Nc2ccc(O)cc2)cc1	1.9	95.4*	1.1	-14.1	·	·
c1ccc(-c2ccc(-c3nc(-c4ccccn4)no3)cc2)cc1	1.5	31.1	63.1*	3.7	·	-1.2
CN(C)CCCN1C(=O)c2cccc3c(Br)ccc(c23)C1=O	5.5	-31.9	-4.7	-27.9	0.2	1.2
O=C(Nc1ccc(F)cc1)OCc1cn(Cc2ccc(F)c(F)c2)nn1	·	·	·	·	-1.8	·
Brc1ccc(OCc2cn3ccccc3n2)cc1	5.6	-162.2	47.7*	4.8	3.4	1.8
SMILES	NR2E3 ag-1	NR2E3 ag-2	SKN-1 inh	MT1-MMP act inh	Rev-erbA mod	PG9 binder
CCOC(=O)c1c(C)[nH]c(C(=O)OCC(=O)N2CCN(S(=O)(=O)c3ccccc3)CC2)c1C	-3.2	-4.7	42.2*	-3.3	-0.5	0.8
O=C(Nc1ccc2nn(-c3ccccc3)nc2c1)c1ccc2c(c1)OCCO2	-1.4	-115.7	-16.8	8.7	14.4	1.6
O=C(NCc1ccccn1)C1CCC(CNS(=O)(=O)c2cccc3nsnc23)CC1 (stereo not given)	-2.7	-8.3	-17.1	11.1	1.3	0.6
Clc1ccc(-c2nc(-c3cnccn3)no2)cc1	-0.2	-124.2	45.9*	2.9	3.6	0.0
O=C1c2ccccc2C(=O)c2c(NCc3cccnc3)cccc21	2.6	-0.8	42.8*	28.2	-25.5	-10.9
O=C(Nc1ccc(Cl)cc1)Nc1ccc(Br)cn1	-1.8	-40.8	37.1*	-3.3	-1.7	0.6
O=C(CCN1C(=O)/C(=C/c2ccccc2Cl)SC1=S)Nc1ccccc1C(=O)O	-0.2	-24.2	39.2*	2.3	-3.5	-0.4
CNc1cccc2c1C(=O)c1ccccc1C2=O	-6.5	-39.4	45.1*	25.3	0.5	-18.7
COc1ccc(-c2cn(-c3ccc(C)cc3)c(=O)n2CC(=O)Nc2ccc(OC)cc2OC)cc1	-2.7	-87.5	37.9*	-0.4	-2.3	-1.7
CCOC(=O)c1[nH]c(C)c(C(=O)OCC)c1C	1.0	-50.7	15.2	1.5	-7.5	0.7
O=C(NCc1ccccc1Cl)C1CCCN(c2ncccn2)C1 (stereo not given)	·	·	·	·	-2.7	·
NC(=O)NC(=O)COC(=O)c1sc2ccccc2c1Cl	2.0	-27.9	-6.5	1.0	9.6	-4.1
NNC(=O)CSc1c(-c2ccccc2)c2cc(Cl)ccc2[nH]c1=O	·	-4.5	-11.2	6.1	-1.2	1.0
CCCNC(=O)COC(=O)c1[nH]c(C)c(C(=O)OCC)c1C	1.3	-5.9	35.4*	1.8	2.6	2.3
CCNC(=O)C1(C)CCN(C(=O)c2ccccc2F)C1 (stereo not given)	·	-11.6	8.2	0.5	-9.4	0.0
Cc1cc2nn(-c3ccc(F)cc3)nc2cc1N	-0.1	-128.9	39.4*	-3.1	1.3	-2.4
O=C(Nc1ccc(F)cc1)OCc1cn(Cc2cccc(C(F)(F)F)c2)nn1	·	·	·	·	2.2	·
O=C(O)CCCC(=O)OCCCc1cc2ccccc2c(=O)o1	·	·	·	·	-9.2	0.6
CC1=NOC(=O)/C1=C\c1ccc(-c2ccc(Br)cc2)o1	·	-55.6	-1.9	-18.4	-5.7	0.0
COc1ccc(C2CC(=O)C(c3ccc(C(C)=O)cc3)=CN2Cc2ccccc2)cc1 (stereo not given)	·	·	·	·	2.5	1.2
COc1cccc(C(=O)NCC(=O)N2CCC3(CC2)NCCc2[nH]cnc23)c1	-0.8	-13.6	36.4*	1.9	-5.4	-2.3
